Reference: ChEMBL document CHEMBL1154196, “Synthesis and evaluation of (S,S)-N,N'-bis-[3-(2,2',6,6'-tetramethylbenzhydryloxy)-2-hydroxy-propyl]-ethylenediamine (S2824) analogs with anti-tuberculosis activity” (2009)
In brackets after ≈: the same amount, converted by molar mass.

What was measured:
[1] = tested on: Mycobacterium tuberculosis; experiment: Antitubercular activity against Mycobacterium tuberculosis H37Ra after 7 days; assay type: functional; details: 168 h
[2] = Selectivity index, ratio of IC50 for human THP1 cells to MIC for Mycobacterium tuberculosis; assay type: functional, THP-1
[3] = tested on: Mycobacterium tuberculosis; experiment: Antitubercular activity against Mycobacterium tuberculosis H37Rv ATCC 25618 after 7 days; assay type: functional; details: 168 h
[4] = tested on: Mycobacterium tuberculosis; experiment: Antitubercular activity against Mycobacterium tuberculosis H37Rv ATCC 25618 after 2 weeks; assay type: functional; details: 336 h
[5] = tested on: Mycobacterium tuberculosis; experiment: Ratio of MBC to MIC for Mycobacterium tuberculosis H37Rv; assay type: functional
Outline: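 H37Rv MBC obtained by subculturing MIC-assay cultures onto drug-free solid medium and counting CFU. The ratio relates this MBC to the MIC for the same strain.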

[6] = tested on: Mycobacterium tuberculosis; experiment: Antitubercular activity against drug-sensitive Mycobacterium tuberculosis by radiometric BACTEC460 method; assay type: functional

SMILES	MIC [1]	Ratio [2]	MIC [3]	MBC [4]	Ratio [5]	MIC [6]
O[C@@H](CNCCNC[C@H](O)COC(c1ccco1)c1ccco1)COC(c1ccco1)c1ccco1	25 µM (≈ 12.5 µg/mL)	>10				
Cc1ccc(C(OC[C@@H](O)CNCCNC[C@H](O)COC(c2ccc(C)cc2)c2ccc(C)cc2)c2ccc(C)cc2)cc1	5.24 µM (≈ 3.13 µg/mL)	>10	3.13 µg/mL	6.25 µg/mL (≈ 10.5 µM)	2	
O[C@H](CNCCNC[C@@H](O)COC(c1ccc(Br)cc1)c1ccc(Br)cc1)COC(c1ccc(Br)cc1)c1ccc(Br)cc1	7.34 µM (≈ 6.29 µg/mL)	>10				
CCOc1ccc(C(OC[C@@H](O)CNCCNC[C@H](O)COC(c2ccc(OCC)cc2)c2ccc(OCC)cc2)c2ccc(OCC)cc2)cc1	8.72 µM (≈ 6.25 µg/mL)	>10				
COCOc1ccc(C(OC[C@H](O)CNCCNC[C@@H](O)COC(c2ccc(OCOC)cc2)c2ccc(OCOC)cc2)c2ccc(OCOC)cc2)cc1	8 µM (≈ 6.25 µg/mL)	>10				
Cc1ccc(C(OC[C@H](O)CNCCNC[C@@H](O)COC(c2ccc(C)cc2)c2ccc(C)cc2)c2ccc(C)cc2)cc1	5.24 µM (≈ 3.13 µg/mL)	>10	3.13 µg/mL	6.25 µg/mL (≈ 10.5 µM)	2	
COc1ccc(C(OC[C@@H](O)CNCCNC[C@H](O)COC(c2ccc(OC)cc2)c2ccc(OC)cc2)c2ccc(OC)cc2)cc1	4.73 µM (≈ 3.13 µg/mL)	>10	3.13 µg/mL	25 µg/mL (≈ 37.8 µM)	8	
COCOc1ccc(C(OC[C@@H](O)CNCCNC[C@H](O)COC(c2ccc(OCOC)cc2)c2ccc(OCOC)cc2)c2ccc(OCOC)cc2)cc1	8 µM (≈ 6.25 µg/mL)	>10				
O[C@@H](CNCCNC[C@H](O)COC(c1ccc(Br)cc1)c1ccc(Br)cc1)COC(c1ccc(Br)cc1)c1ccc(Br)cc1	3.67 µM (≈ 3.14 µg/mL)	>10	3.13 µg/mL	25 µg/mL (≈ 29.2 µM)	8	
CCOc1ccc(C(OC[C@H](O)CNCCNC[C@@H](O)COC(c2ccc(OCC)cc2)c2ccc(OCC)cc2)c2ccc(OCC)cc2)cc1	8.72 µM (≈ 6.25 µg/mL)	>10				
CC(C)(C)c1ccc(C(OC[C@H](O)CNCCNC[C@@H](O)COC(c2ccc(C(C)(C)C)cc2)c2ccc(C(C)(C)C)cc2)c2ccc(C(C)(C)C)cc2)cc1	32.7 µM (≈ 25 µg/mL)	>10				
O[C@H](CNCCNC[C@@H](O)COC(c1ccco1)c1ccco1)COC(c1ccco1)c1ccco1	50 µM (≈ 25 µg/mL)	>10				
Cc1ccc(C(OC[C@@H](O)CN2CCN(C[C@H](O)COC(c3ccc(C)cc3)c3ccc(C)cc3)CC2)c2ccc(C)cc2)cc1	40.1 µM (≈ 25 µg/mL)	>10				
O[C@@H](COC(c1ccc(Br)cc1)c1ccc(Br)cc1)CN1CCN(C[C@@H](O)COC(c2ccc(Br)cc2)c2ccc(Br)cc2)CC1	28.3 µM (≈ 25 µg/mL)	>10				
Cc1ccc(C(OC[C@H](O)CN2CCN(C[C@@H](O)COC(c3ccc(C)cc3)c3ccc(C)cc3)CC2)c2ccc(C)cc2)cc1	2.5 µM (≈ 1.56 µg/mL)	12	1.56 µg/mL	6.25 µg/mL (≈ 10 µM)	4	3.13 µg/mL (≈ 5.03 µM)
Cc1ccc(C(OC[C@@H](O)CN2CCCN(C[C@H](O)COC(c3ccc(C)cc3)c3ccc(C)cc3)CC2)c2ccc(C)cc2)cc1	1.22 µM (≈ 0.777 µg/mL)	30.77	0.78 µg/mL	1.56 µg/mL (≈ 2.45 µM)	2	0.78 µg/mL (≈ 1.22 µM)
CC(C)Oc1ccc(C(OC[C@@H](O)CNCCNC[C@H](O)COC(c2ccc(OC(C)C)cc2)c2ccc(OC(C)C)cc2)c2ccc(OC(C)C)cc2)cc1	16.2 µM (≈ 12.5 µg/mL)	>10				
O[C@H](COC(c1ccc(Br)cc1)c1ccc(Br)cc1)CN1CCN(C[C@H](O)COC(c2ccc(Br)cc2)c2ccc(Br)cc2)CC1	28.3 µM (≈ 25 µg/mL)	>10				
O[C@H](CNCCNC[C@@H](O)COC(c1cccs1)c1cccs1)COC(c1cccs1)c1cccs1	22.1 µM (≈ 12.5 µg/mL)	>10				
COc1ccc(C(OC[C@H](O)CNCCNC[C@@H](O)COC(c2ccc(OC)cc2)c2ccc(OC)cc2)c2ccc(OC)cc2)cc1	9.46 µM (≈ 6.25 µg/mL)	>10				
CC(C)Oc1ccc(C(OC[C@H](O)CNCCNC[C@@H](O)COC(c2ccc(OC(C)C)cc2)c2ccc(OC(C)C)cc2)c2ccc(OC(C)C)cc2)cc1	8.09 µM (≈ 6.25 µg/mL)	>10				
O[C@@H](CNCCNC[C@H](O)COC(c1cccs1)c1cccs1)COC(c1cccs1)c1cccs1	22.1 µM (≈ 12.5 µg/mL)	>10				
COc1ccc(C(OC[C@@H](O)CNCCNC[C@H](O)COC(c2ccc(OC)c(OC)c2)c2ccc(OC)c(OC)c2)c2ccc(OC)c(OC)c2)cc1OC	16 µM (≈ 12.5 µg/mL)	>10				
O[C@H](CNCCNC[C@@H](O)COC(c1ccc2c(c1)OCCO2)c1ccc2c(c1)OCCO2)COC(c1ccc2c(c1)OCCO2)c1ccc2c(c1)OCCO2	16.2 µM (≈ 12.5 µg/mL)	>10				
O[C@H](CNCCNC[C@@H](O)COC(c1ccc2c(c1)OCO2)c1ccc2c(c1)OCO2)COC(c1ccc2c(c1)OCO2)c1ccc2c(c1)OCO2	17.4 µM (≈ 12.5 µg/mL)	>10				
O[C@@H](CNCCNC[C@H](O)COC(c1ccc2c(c1)OCO2)c1ccc2c(c1)OCO2)COC(c1ccc2c(c1)OCO2)c1ccc2c(c1)OCO2	8.72 µM (≈ 6.25 µg/mL)	>10				
COc1ccc(C(OC[C@H](O)CNCCNC[C@@H](O)COC(c2ccc(OC)c(OC)c2OC)c2ccc(OC)c(OC)c2OC)c2ccc(OC)c(OC)c2OC)c(OC)c1OC	13.9 µM (≈ 12.5 µg/mL)	>10				
CC(C)(C)c1ccc(C(OC[C@@H](O)CNCCNC[C@H](O)COC(c2ccc(C(C)(C)C)cc2)c2ccc(C(C)(C)C)cc2)c2ccc(C(C)(C)C)cc2)cc1	16.3 µM (≈ 12.5 µg/mL)	>10				
Cc1ccc(C(OC[C@H](O)CN2CCCN(C[C@@H](O)COC(c3ccc(C)cc3)c3ccc(C)cc3)CC2)c2ccc(C)cc2)cc1	1.22 µM (≈ 0.777 µg/mL)	26.92	0.78 µg/mL	3.13 µg/mL (≈ 4.91 µM)	4	0.78 µg/mL (≈ 1.22 µM)
CC[C@@H](CO)NCCN[C@@H](CC)CO [ETHAMBUTOL]			7.64 µM	3.13 µg/mL (≈ 15.3 µM)		3.13 µg/mL (≈ 15.3 µM)
